Columns and labels:
[1] = melting temperature; fluorescence melt of hairpins on a sequencing array, two-state fit, raised by 9.35 °C to match UV melts; conditions: sodium 0.088 M
Summary of the method: (§1)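 Library hairpins on a sequenced MiSeq flow cell carried annealed Cy3 and quencher oligos, and their Cy3 fluorescence was imaged in 50 mM Na-HEPES pH 8.0 with 25 mM NaCl, in 2.5 °C steps up to 60 °C. Signals were normalised to Cy3 before quenching and to control constructs. Melting temperature and folding enthalpy were obtained from bootstrapped two-state fits, combined by inverse-variance weighting across four replicates, and the fitted temperatures were then raised by 9.35 °C to match UV melts.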

[2] = folding enthalpy; higher = less favourable; fluorescence melt of hairpins on a sequencing array, two-state fit; conditions: sodium 0.088 M
Summary of the method: as §1

| Sequence | Tm [1] [°C] | folding enthalpy [2] [kcal/mol] |
| --- | --- | --- |
| GGTGTTGGAAACAATGCC ((..(((....)))..)) | 41.8 | -21 |
| GGGTCAGGAAACTGGTCC ((..(((....)))..)) | 39.9 | -30.1 |
| GCAAGCGGAAACACTTGC (((((.(....).))))) | 48.3 | -46.6 |
| GATCCGCAGGCGGATC ((((((....)))))) | 66.6 | -28.3 |
| CTTGGGAAACCAAG (((((....))))) | 45.9 | -22.4 |
| GGACATGGAAACACGTCC ((((.((....)).)))) | 42.7 | -30 |
| GCGTTCGAAAGAAGCGC ((((((....))).))) | 52.5 | -28.8 |
| GCTTGGCGAAAGCGGAGC (((..((....))..))) | 48.6 | -16.8 |
| GCTCGGCGAAAGCTCAGC (((..((....))..))) | 44.7 | -11.9 |
| GATGTAGGAAACTGCATC ((((.((....)).)))) | 45 | -34.6 |
| GCATCGCGAAAGCGTCGC ((..(((....)))..)) | 42.1 | -11.5 |
| GTTGCCGAAAGGCTGAAC ((((((....)))..))) | 31.4 | -9.17 |
| TTGCTGAAAAGCAA (((((....))))) | 49.2 | -16.2 |
| GATCAAATGTTTGATC ((((((....)))))) | 45.1 | -34.6 |
| GATGGGGAAACCCATC ((((((....)))))) | 57.8 | -34.2 |
| GATCCCATCGGGATC ((((((...)))))) | 67.4 | -36.5 |
| GCGGTACTCCGC ((((....)))) | 64.1 | -23.3 |
| GATCTTCTCCAAGATC ((((((....)))))) | 41.1 | -29.8 |
| GCGTAGCTACGC ((((....)))) | 68.1 | -12.6 |
| GGGGACCCGAAAGGGCCC (((..(((....)))))) | 62.3 | -16.4 |
| GTGGTCGGAAACAACCAC (((((.(....).))))) | 45.4 | -29.4 |
| GGAGAAGGAAACTTTTCC (((.(((....))).))) | 31.1 | -26.2 |
| GTGCATCGAAAGATACAC (((.(((....))).))) | 47 | -35.2 |
| GCTAGAGGAAACCCTAGC (((((.(....).))))) | 41.4 | -31.2 |

| Sequence | Tm [1] [°C] | folding enthalpy [2] [kcal/mol] |
| --- | --- | --- |
| GAACCTGGAAACAAGTTC ((((.((....)).)))) | 26.8 | -15.9 |
| GCGCCAGGAAACTAGCGC ((((.((....)).)))) | 52.5 | -42.1 |
| GCGTCCCGAAAGGGTCGC (((.(((....))).))) | 67.8 | -36.9 |
| GATCGTCAGGACGATC ((((((....)))))) | 58.3 | -45.6 |
| GAGTCCGAAAGGACCCTC ((((((....)))..))) | 43.5 | -10.3 |
| GATTAGGGAAACTTAATC (((((.(....).))))) | 29.1 | -17.3 |
| GATCTGTACTCAGATC ((((((....)))))) | 50.2 | -36.1 |
| GGTAGCCGAAAGGCCACC (((.(((....))).))) | 52.2 | -19.5 |
| GATCAACTATTTGATC ((((((....)))))) | 42.4 | -31.5 |
| GCCCGCGAAAGCGTCGGC ((((((....)))..))) | 56.5 | -17.9 |
| GTGTGCGGAAACGTACAC ((((.((....)).)))) | 56.2 | -40.2 |
| GTCACCTCGAAAGAGGAC (((..(((....)))))) | 26.9 | -9.82 |
| GCGCAAGGAAACCTACGC (((.(.(....).).))) | 34.6 | -16.4 |
| GCCCAAGGAAACTTGAGC ((.((((....)))).)) | 37.7 | -25.1 |
| GGTCACTCGAAAGAGACC (((..(((....)))))) | 40.8 | -24.1 |
| CGCGGACGATCCGCG ((((((...)))))) | 63.2 | -35.3 |
| GAAGGCGGAAACGTCTTC ((((.((....)).)))) | 53.1 | -45.1 |
| GCTTTCGAAAGAACTAGC ((((((....)))..))) | 25.4 | -12.3 |
| GATATACGAAAGTAAATC (((.(((....))).))) | 33 | -14.6 |
| CACGAGAAATCGTG (((((....))))) | 50.6 | -23.5 |
| GTCCGCGAAAGCGTCGAC ((((((....)))..))) | 37.2 | -13.3 |
| GGCGCGGCGAAAGCCGCC (((..(((....)))))) | 48.6 | -5.51 |
| GCGTTCGTACGC ((((....)))) | 58.3 | -22.1 |
| GCTCTGGCGAAAGCCAGC (((..(((....)))))) | 31.5 | -6.82 |

| Sequence | Tm [1] [°C] | folding enthalpy [2] [kcal/mol] |
| --- | --- | --- |
| GCGAACGTTCGC ((((....)))) | 55.8 | -39.5 |
| GATCTCACGGGAGATC ((((((....)))))) | 51.7 | -39.3 |
| GCGCGGGGAAACCCGCAC (.(((((....))))).) | 53.9 | -8.32 |
| GACGCTACGAAAGTAGTC (((..(((....)))))) | 35.9 | -13.2 |
| GCTGTAGAAATACAGC ((((((....)))))) | 56.9 | -34.7 |
| GATTTGGGAAACCGAATC ((((.((....)).)))) | 44.5 | -31.1 |
| GCGATCGAAAGATTTCGC ((((((....)))..))) | 39.8 | -26.4 |
| GATCATCGACATGATC ((((((....)))))) | 44.8 | -30.4 |
| GCTTAAGGAAACTTGAGC (((.(((....))).))) | 38.9 | -31.5 |
| GATCCTCGAAGGATC ((((((...)))))) | 50.1 | -26.7 |
| GATCGCCGACGCGATC ((((((....)))))) | 66.5 | -35.7 |
| GGGGTGGGAAACTACCCC (((((.(....).))))) | 55.8 | -46.6 |
| GTCCGGGGAAACCCGGGC (.(((((....))))).) | 65 | -21.6 |
| GTCAGCGGAAACGTTGGC (.((.((....)).)).) | 42.2 | -26 |
| GATCCCATAGGGATC ((((((...)))))) | 67 | -36.9 |
| GGTGAGCGAAAGCTTACC (((.(((....))).))) | 59.3 | -26.7 |
| GTTCAGGAAACTGAAC ((((((....)))))) | 53.8 | -36.7 |
| GCACTTCGAAAGAACTGC (((.(((....))).))) | 34.4 | -22.1 |
| GCATTGCGAAAGCGAAGC ((.(.((....)).).)) | 38.9 | -14.5 |
| GATCACCTGGTGATC ((((((...)))))) | 58.1 | -33.1 |
| GCAGAGCGAAAGCTTTGC (((.(((....))).))) | 56.1 | -53.2 |
| GGCACTGGAAACAATGCC ((((.((....)).)))) | 42.7 | -29.6 |
| GCGGATAACCGC ((((....)))) | 53 | -19.6 |
| GCATTCGGAAACGAGTGC (((.(((....))).))) | 53 | -46.7 |

| Sequence | Tm [1] [°C] | folding enthalpy [2] [kcal/mol] |
| --- | --- | --- |
| GCGACTATCGC ((((...)))) | 46.6 | -16.8 |
| GATCTAATACTAGATC ((((((....)))))) | 37.4 | -30.1 |
| GGGGGCGGAAACGCCTCC ((.((((....)))).)) | 66.7 | -24.1 |
| GATCCTTATGAGGATC ((((((....)))))) | 53.3 | -37.1 |
| GACAGGAAACTGTC (((((....))))) | 51.6 | -31.3 |
| GCGTGAGGAAACTCGTGC ((..(((....)))..)) | 38.9 | -28.7 |
| GCCTACCGAAAGGTGGC (((.(((....)))))) | 57 | -25.4 |
| GATCCCCGAAAGGGATC (((.(((....)))))) | 56.2 | -29.8 |
| CGGACGGAAACGTGTCCG ((((((....)))..))) | 49.5 | -32.8 |
| GGCTGGGGAAACTCGGCC (((.(.(....).).))) | 49.4 | -36.5 |
| GATCTCGTACGAGATC ((((((....)))))) | 61.7 | -39.7 |
| GGATTCGGAAACGGATTC (.((.((....)).)).) | 32.3 | -16.7 |
| GATCCGCCGACGGATC ((((((....)))))) | 58.3 | -38 |
| GCGTTCGAAAGAAGCCGC ((((((....)))..))) | 35.9 | -22.7 |
| GCGTTTATACGC ((((....)))) | 55.7 | -27.7 |
| GCTCAGCGAAAGCAAAGC (((..((....))..))) | 38.4 | -13.6 |
| GATCCACTCTTGGATC ((((((....)))))) | 51 | -35.1 |
| GTGGAGCGAAAGCTGCAC (((.(((....))).))) | 62.4 | -34 |
| GTCCTGGGAAACCAGGGC (.(((((....))))).) | 56.9 | -35.5 |
| GGGTCGCGAAAGCGTCCC (((.(((....))).))) | 67.1 | -29 |
| GGGTGTCGAAAGACCCC (((.(((....)))))) | 56.4 | -35.6 |
